# Key:
# Format in all cases: functional
# U-251 = assay: Cytotoxicity against human U251 cells assessed as cell growth at 5 uM by SRB assay; conditions: read-out: Activity
# MDA-MB-468 [1] = assay: Cytotoxicity against human MDA-MB-468 cells assessed as cell growth at 0.5 uM by SRB assay; conditions: read-out: Activity
# SK-MEL-2 [2] = assay: Cytotoxicity against human SK-MEL-2 cells assessed as cell growth at 0.5 uM by SRB assay; conditions: read-out: Activity
# SNB-75 = assay: Cytotoxicity against human SNB75 cells assessed as cell growth at 0.05 uM by SRB assay; conditions: read-out: Activity
# NCI-H226 = assay: Cytotoxicity against human NCI-H226 cells assessed as cell growth at 0.5 uM by SRB assay; conditions: read-out: Activity
# RXF 393 [3] = assay: Cytotoxicity against human RXF393 cells assessed as cell growth at 5 uM by SRB assay; conditions: read-out: Activity
# NCI-H460 [4] = assay: Cytotoxicity against human NCI-H460 cells assessed as cell growth at 5 uM by SRB assay; conditions: read-out: Activity
# HOP-62 [5] = assay: Cytotoxicity against human HOP62 cells assessed as cell growth at 50 uM by SRB assay; conditions: read-out: Activity
# Procedure, shortened: (§1)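 Measured in the NCI-60 human tumour cell line panel using five-dose testing. Growth was recorded at each dose for each cell line, and a GI50 was derived for each line.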
# LOX IMVI = assay: Cytotoxicity against human LOXIMVI cells by SRB assay
# Procedure, shortened: (§2)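 NCI-60 panel screen; 5-dose testing giving GI50 per cell line, plus a single 10 µM one-dose test. Method details not given beyond the NCI screen.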
# [6] = Cytotoxicity against human Hs578T cells by SRB assay; conditions: Hs-578T; procedure, shortened: as §1
# HOP-62 [7] = assay: Cytotoxicity against human HOP62 cells assessed as cell growth at 5 uM by SRB assay; conditions: read-out: Activity; procedure, shortened: as §1
# HOP-62 [8] = assay: Cytotoxicity against human HOP62 cells assessed as cell growth at 0.005 uM by SRB assay; conditions: read-out: Activity; procedure, shortened: as §1
# OVCAR-3 = assay: Cytotoxicity against human OVCAR3 cells assessed as cell growth at 0.005 uM by SRB assay; conditions: read-out: Activity
# UACC-62 = assay: Cytotoxicity against human UACC62 cells assessed as cell growth at 0.05 uM by SRB assay; conditions: read-out: Activity
# SF-295 = assay: Cytotoxicity against human SF295 cells assessed as cell growth at 5 uM by SRB assay; conditions: read-out: Activity
# M14 = assay: Cytotoxicity against human M14 cells by SRB assay; procedure, shortened: as §2
# SW-620 [9] = assay: Cytotoxicity against human SW620 cells by SRB assay; procedure, shortened: as §2
# NCI-H522 [10] = assay: Cytotoxicity against human NCI-H522 cells by SRB assay; procedure, shortened: as §2
# RXF 393 [11] = assay: Cytotoxicity against human RXF393 cells assessed as cell growth at 0.05 uM by SRB assay; conditions: read-out: Activity
# SR [12] = assay: Cytotoxicity against human SR cells assessed as cell growth at 50 uM by SRB assay; conditions: read-out: Activity
# HCT-15 = assay: Cytotoxicity against human HCT15 cells assessed as cell growth at 0.5 uM by SRB assay; conditions: read-out: Activity; procedure, shortened: as §1
# SW-620 [13] = assay: Cytotoxicity against human SW620 cells assessed as cell growth at 0.005 uM by SRB assay; conditions: read-out: Activity
# RPMI-8226 [14] = assay: Cytotoxicity against human RPMI8226 cells assessed as cell growth at 5 uM by SRB assay; conditions: read-out: Activity
# NCI-H23 [15] = assay: Cytotoxicity against human NCI-H23 cells assessed as cell growth at 0.005 uM by SRB assay; conditions: read-out: Activity
# OVCAR-4 = assay: Cytotoxicity against human OVCAR4 cells assessed as cell growth at 0.05 uM by SRB assay; conditions: read-out: Activity
# NCI-H522 [16] = assay: Cytotoxicity against human NCI-H522 cells assessed as cell growth at 0.5 uM by SRB assay; conditions: read-out: Activity
# UO-31 = assay: Cytotoxicity against human UO31 cells assessed as cell growth at 5 uM by SRB assay; conditions: read-out: Activity
# MOLT-4 = assay: Cytotoxicity against human MOLT4 cells by SRB assay; procedure, shortened: as §2
# SF-268 = assay: Cytotoxicity against human SF268 cells assessed as cell growth at 0.05 uM by SRB assay; conditions: read-out: Activity
# SR [17] = assay: Cytotoxicity against human SR cells assessed as cell growth at 0.005 uM by SRB assay; conditions: read-out: Activity
# SK-MEL-2 [18] = assay: Cytotoxicity against human SK-MEL-2 cells assessed as cell growth at 0.005 uM by SRB assay; conditions: read-out: Activity
# RPMI-8226 [19] = assay: Cytotoxicity against human RPMI8226 cells assessed as cell growth at 0.05 uM by SRB assay; conditions: read-out: Activity
# OVCAR-5 = assay: Cytotoxicity against human OVCAR5 cells assessed as cell growth at 0.5 uM by SRB assay; conditions: read-out: Activity
# CAKI-1 = assay: Cytotoxicity against human Caki1 cells assessed as cell growth at 5 uM by SRB assay; conditions: read-out: Activity
# NCI-H23 [20] = assay: Cytotoxicity against human NCI-H23 cells assessed as cell growth at 5 uM by SRB assay; conditions: read-out: Activity
# IGROV-1 = assay: Cytotoxicity against human IGROV1 cells assessed as cell growth at 0.05 uM by SRB assay; conditions: read-out: Activity; procedure, shortened: as §1
# NCI-H460 [21] = assay: Cytotoxicity against human NCI-H460 cells by SRB assay; procedure, shortened: as §2
# SW-620 [22] = assay: Cytotoxicity against human SW620 cells assessed as cell growth at 50 uM by SRB assay; conditions: read-out: Activity
# HCT-116 [23] = assay: Cytotoxicity against human HCT116 cells assessed as cell growth at 50 uM by SRB assay; conditions: read-out: Activity; procedure, shortened: as §1
# A498 = assay: Cytotoxicity against human A498 cells assessed as cell growth at 0.05 uM by SRB assay; conditions: read-out: Activity
# A549 = assay: Cytotoxicity against human A549/ATCC cells assessed as cell growth at 0.005 uM by SRB assay; conditions: read-out: Activity
# HCT-116 [24] = assay: Cytotoxicity against human HCT116 cells assessed as cell growth at 0.05 uM by SRB assay; conditions: read-out: Activity; procedure, shortened: as §1
# MDA-MB-468 [25] = assay: Cytotoxicity against human MDA-MB-468 cells assessed as cell growth at 0.005 uM by SRB assay; conditions: read-out: Activity
# [26] = read-out: LC50 (the source's name)
# [27] = read-out: pLC50 (the source's name) (converted)
structure (smiles),measurement,setting,value
COc1cc([C@@H]2c3cc4c(cc3[C@@H](NC(=O)CN3CCN(CCCCCCN5CCN(CC(=O)N[C@@H]6c7cc8c(cc7[C@@H](c7cc(OC)c(O)c(OC)c7)[C@H]7C(=O)OC[C@@H]76)OCO8)CC5)CC3)[C@H]3COC(=O)[C@H]23)OCO4)cc(OC)c1O,growth at 5 µM,U-251,23%
same,growth at 0.5 µM,MDA-MB-468 [1],83%
same,growth at 0.5 µM,SK-MEL-2 [2],105%
same,growth at 0.05 µM,SNB-75,77%
same,growth at 0.5 µM,NCI-H226,73%
same,growth at 5 µM,RXF 393 [3],66%
same,growth at 5 µM,NCI-H460 [4],11%
same,growth at 50 µM,HOP-62 [5],-22%
same,GI50,LOX IMVI; read-out: GI50,0.966 µM
same,CC50,LOX IMVI; [26],> 50 µM
same,TGI,LOX IMVI; read-out: TGI,28 µM
same,GI50,LOX IMVI; read-out: pGI50 (converted),0.977 µM
same,CC50,LOX IMVI; [27],> 50.1 µM
same,TGI,LOX IMVI; read-out: pTGI (converted),28.2 µM
same,GI50,[6]; read-out: GI50,8.93 µM
same,CC50,[6]; [26],> 50 µM
same,TGI,[6]; read-out: TGI,> 50 µM
same,GI50,[6]; read-out: pGI50 (converted),8.91 µM
same,CC50,[6]; [27],> 50.1 µM
same,TGI,[6]; read-out: pTGI (converted),> 50.1 µM
same,growth at 5 µM,HOP-62 [7],42%
same,growth at 0.005 µM,HOP-62 [8],95%
same,growth at 0.005 µM,OVCAR-3,110%
same,growth at 0.05 µM,UACC-62,90%
same,growth at 5 µM,SF-295,50%
same,GI50,M14; read-out: GI50,2.31 µM
same,CC50,M14; [26],> 50 µM
same,TGI,M14; read-out: TGI,22.1 µM
same,GI50,M14; read-out: pGI50 (converted),2.29 µM
same,CC50,M14; [27],> 50.1 µM
same,TGI,M14; read-out: pTGI (converted),21.9 µM
same,GI50,SW-620 [9]; read-out: GI50,1.6 µM
same,CC50,SW-620 [9]; [26],> 50 µM
same,TGI,SW-620 [9]; read-out: TGI,> 50 µM
same,GI50,SW-620 [9]; read-out: pGI50 (converted),1.58 µM
same,CC50,SW-620 [9]; [27],> 50.1 µM
same,TGI,SW-620 [9]; read-out: pTGI (converted),> 50.1 µM
same,GI50,NCI-H522 [10]; read-out: GI50,5.13 µM
same,CC50,NCI-H522 [10]; [26],> 50 µM
same,TGI,NCI-H522 [10]; read-out: TGI,28.8 µM
same,GI50,NCI-H522 [10]; read-out: pGI50 (converted),5.13 µM
same,CC50,NCI-H522 [10]; [27],> 50.1 µM
same,TGI,NCI-H522 [10]; read-out: pTGI (converted),28.8 µM
same,growth at 0.05 µM,RXF 393 [11],92%
same,growth at 50 µM,SR [12],1%
same,growth at 0.5 µM,HCT-15,90%
same,growth at 0.005 µM,SW-620 [13],97%
same,growth at 5 µM,RPMI-8226 [14],-1%
same,growth at 0.005 µM,NCI-H23 [15],102%
same,growth at 0.05 µM,OVCAR-4,89%
same,growth at 0.5 µM,NCI-H522 [16],75%
same,growth at 5 µM,UO-31,89%
same,GI50,MOLT-4; read-out: GI50,0.233 µM
same,CC50,MOLT-4; [26],> 50 µM
same,TGI,MOLT-4; read-out: TGI,> 50 µM
same,GI50,MOLT-4; read-out: pGI50 (converted),0.234 µM
same,CC50,MOLT-4; [27],> 50.1 µM
same,TGI,MOLT-4; read-out: pTGI (converted),> 50.1 µM
same,growth at 0.05 µM,SF-268,100%
same,growth at 0.005 µM,SR [17],90%
same,growth at 0.005 µM,SK-MEL-2 [18],102%
same,growth at 0.05 µM,RPMI-8226 [19],86%
same,growth at 0.5 µM,OVCAR-5,86%
same,growth at 5 µM,CAKI-1,80%
same,growth at 5 µM,NCI-H23 [20],44%
same,growth at 0.05 µM,IGROV-1,105%
same,GI50,NCI-H460 [21]; read-out: GI50,0.261 µM
same,CC50,NCI-H460 [21]; [26],> 50 µM
same,TGI,NCI-H460 [21]; read-out: TGI,9.45 µM
same,GI50,NCI-H460 [21]; read-out: pGI50 (converted),0.263 µM
same,CC50,NCI-H460 [21]; [27],> 50.1 µM
same,TGI,NCI-H460 [21]; read-out: pTGI (converted),9.55 µM
same,growth at 50 µM,SW-620 [22],4%
same,growth at 50 µM,HCT-116 [23],2%
same,growth at 0.05 µM,A498,96%
same,growth at 0.005 µM,A549,99%
same,growth at 0.05 µM,HCT-116 [24],98%
same,growth at 0.005 µM,MDA-MB-468 [25],91%
